Results taken from ChEMBL document CHEMBL4732039, “Introduction of a cyano group at the 2-position of an (R,S)-3-hydroxy-2-(phosphonomethoxy)propyl (HPMP) derivative of thymine elicits selective anti-HBV activity” (RSC Med Chem, 2021).

What was measured:
Human betaherpesvirus 5 [1] = experiment: Antiviral activity against HCMV AD169 infected in human HFF cells assessed as reduction in virus-induced cytopathic effect incubated for 14 days by cell-titer glo assay; type: functional, cell-based; conditions: Human betaherpesvirus 5, AD169, HFF, 336 h; for EC90: time 14 day
[2] = Cytotoxicity against human HFF cells assessed as reduction in cell viability incubated for 14 days by cell titer glo assay; type: cell-based; conditions: time 14 day
[3] = Selectivity index, ratio of CC50 for human HFF cells to EC50 for antiviral activity against HCMV AD169
Human alphaherpesvirus 3 = experiment: Antiviral activity against VZV infected in human HFF cells assessed as reduction in virus-induced cytopathic effect incubated for 14 days by cell-titer glo assay; type: functional, organism-based; conditions: Human alphaherpesvirus 3, HFF, 336 h; for EC90: time 14 day
[4] = Selectivity index, ratio of CC50 of human HFF cells to EC50 of antiviral activity against VZV; type: toxicity; conditions: read-out: Ratio CC50/EC50
Hepatitis B virus = experiment: Antiviral activity against HBV infected in human HepG2.2.2.15 cells assessed as inhibition of viral replication preincubated for 3 days followed by media replenishment with fresh drug and further incubated for 3 days by qPCR analysis; type: functional, organism-based; conditions: for EC50: HepG2 2.2.15; for EC90: HepG2 2.2.15, 144 h, time 6 day
Procedure, shortened: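 HepG2 2.2.15 human hepatoblastoma cells, carrying two copies of wild-type HBV (strain ayw) genome and constitutively producing virus. Extracellular HBV DNA copy number from released virions quantified by real-time TaqMan qPCR. […] Lamivudine (3TC) was the positive control.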

[5] = Cytotoxicity against human HepG2.2.2.15 cells assessed as reduction in cell viability incubated for 6 days by cell titer glo assay; type: cell-based; conditions: time 6 day
[6] = Selectivity index, ratio of CC50 of human HepG2.2.2.15 cells to EC50 of antiviral activity against HBV infected in human HepG2.2.2.15 cells; type: toxicity, cell-based; conditions: read-out: Ratio CC50/EC50
[7] = system: Human immunodeficiency virus 1; experiment: Antiviral activity against HIV-1 3B infected in human MT4 cells assessed as reduction in virus-induced cytopathic effect measured after 5 days by MTT assay; type: functional, organism-based
Procedure, shortened: (§1)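 MT-4 cells infected with wild-type HIV-1 IIIB or HIV-2 ROD. Protection read out by MTT assay. Cytotoxicity was assessed in parallel in uninfected MT-4 cells.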

[8] = system: Human immunodeficiency virus 2; experiment: Antiviral activity against HIV-2 ROD infected in human MT4 cells assessed as reduction in virus-induced cytopathic effect measured after 5 days by MTT assay; type: functional, organism-based; procedure, shortened: as §1
Human betaherpesvirus 5 [9] = experiment: Antiviral activity against HCMV AD169 infected in human embryonic lung cells; type: functional, cell-based; conditions: Human betaherpesvirus 5, AD169, Lung

SMILES | EC50 (Human betaherpesvirus 5 [1]) [µM] | EC90 (Human betaherpesvirus 5 [1]) [µM] | CC50 at 336 h [2] [µM] | Ratio CC50/EC50 [3] | EC50 (Human alphaherpesvirus 3) [µM] | EC90 (Human alphaherpesvirus 3) [µM] | selectivity ratio [4] | EC50 (Hepatitis B virus) [µM] | EC90 (Hepatitis B virus) [µM] | CC50 at 144 h [5] [µM] | selectivity ratio [6] | EC50 ([7]; mt4) | EC50 ([8]; mt4) | EC50 ([7]; Human immunodeficiency virus 1, 3B, MT4, 120 h, read-out: EC50) [µM] | EC50 ([8]; Human immunodeficiency virus 2, ROD, MT4, 120 h, read-out: EC50) [µM] | EC50 (Human betaherpesvirus 5 [9]) [µM]
CCN(CC)CC.N#CC(CO)(Cn1ccc(=O)[nH]c1=O)OCP(=O)(O)O (stereo not drawn) | > 150 | > 150 | > 150 | 1 | > 150 | > 150 | 1 | > 100 | > 100 | > 100 | 1 | Not Active | Not Active |  |  | 
CCN(CC)CC.N#CC(CO)(Cn1cnc2c(=O)[nH]c(N)nc21)OCP(=O)(O)O (stereo not drawn) | 2 | > 30 | 102 | 50 | 2.08 | > 30 | 47 | > 100 | > 100 | > 100 | 1 |  |  | 51 | 33.7 | 
CCN(CC)CC.N#CC(CO)(Cn1cnc2c(N)ncnc21)OCP(=O)(O)O (stereo not drawn) | 1.1 | > 150 | > 150 | >137 | 106 | > 150 | 1 | 3.6 | 9.9 | > 100 |  | Not Active | Not Active |  |  | 
CCN(CC)CC.Cc1cn(CC(C#N)(CO)OCP(=O)(O)O)c(=O)[nH]c1=O (stereo not drawn) | > 150 | > 150 | > 150 | 1 | > 150 | > 150 | 1 | 0.33 | 0.79 | > 100 | > 302000 | Not Active | Not Active |  |  | 
Nc1nc2c(ncn2COC(CO)CO)c(=O)[nH]1 [GANCICLOVIR] | 0.9 | 74.2 | > 150 |  |  |  |  |  |  |  |  |  |  |  |  | 
Nc1ncnc2c1ncn2C[C@@H](CO)OCP(=O)(O)O |  |  |  |  |  |  |  |  |  |  |  |  |  |  |  | 1
CCN(CC)CC.N#CC(CO)(Cn1ccc(N)nc1=O)OCP(=O)(O)O (stereo not drawn) | > 150 | > 150 | > 150 | 1 | > 150 | > 150 | 1 | > 100 | > 100 | > 100 | 1 | Not Active | Not Active |  |  | 
